Source: ChEMBL document CHEMBL1795243, “New microtubule polymerization inhibitors comprising a nitrooxymethylphenyl group” (Bioorg Med Chem, 2011)
Activity calls are given as the source filed them. The rule behind the calls is not given here.

Tests used:
HCT-116 [1] = assay: Cell cycle arrest in human HCT116 cells assessed as accumulation at G0/G1 phase at 40 uM after 24 hrs by FACS analysis (reference value: 76.5 %); assay type: functional
MCF7 = assay: Antiproliferative activity against human MCF7 cells after 72 hrs by cell counting kit analysis; assay type: functional, cell-based; details: MCF7, 72 h
Summary of the method: (§1)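 Cells grown with compound for 72 h, then growth quantified by WST-1 Cell Counting Kit. Final concentrations 1, 10, 25, 50, 100 and 200 μM. All media had 10% FBS, 37 °C, 5% CO2. Read-out IC50.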

HCT-116 [2] = assay: Induction of apoptosis in human HCT116 cells at 40 uM after 24 hrs using FITC-TUNEL staining by flow cytometry; assay type: functional
Summary of the method: (§2)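 HCT116 at 1.0×10^6 per 60 mm dish, treated 24 or 48 h (0.4% DMSO control). Floating plus adherent cells assayed with DeadEnd Fluorometric TUNEL System, and FITC-TUNEL-positive percentage read by flow cytometry. Five independent experiments.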

HCT-116 [3] = assay: Cell cycle arrest in human HCT116 cells assessed as accumulation at S phase at 40 uM after 24 hrs by FACS analysis (reference value: 8.5 %); assay type: functional
SK-BR-3 = assay: Antiproliferative activity against human SK-BR-3 cells after 72 hrs by cell counting kit analysis; assay type: functional, cell-based; details: SK-BR-3, 72 h; summary of the method: as §1
HCT-116 [4] = assay: Antiproliferative activity against human HCT116 cells after 72 hrs by cell counting kit analysis; assay type: functional, cell-based; details: HCT-116, 72 h; summary of the method: as §1
HCT-116 [5] = assay: Induction of apoptosis in human HCT116 cells at 40 uM after 48 hrs using FITC-TUNEL staining by flow cytometry (reference value: 7.3 %); assay type: functional; summary of the method: as §2
HCT-116 [6] = assay: Cell cycle arrest in human HCT116 cells assessed as accumulation at G2/M phase at 40 uM after 24 hrs by FACS analysis (reference value: 10.9 %); assay type: functional
SW-620 = assay: Antiproliferative activity against human SW620 cells after 72 hrs by cell counting kit analysis; assay type: functional, cell-based; details: SW-620, 72 h; summary of the method: as §1
HCT-116 [7] = assay: Cell cycle arrest in human HCT116 cells assessed as accumulation at sub-G1 phase at 40 uM after 24 hrs by FACS analysis (reference value: 6.2 %); assay type: functional
HCT-116 [8] = assay: Cell cycle arrest in human HCT116 cells assessed as increase of phosphorylated histone H3 at Ser10 level at 20 to 40 uM after 24 hrs by Western blotting; assay type: functional, cell-based
Summary of the method: (§3)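 HCT116 (1.0×10^6/dish) serum-starved 24 h, then treated 24 h in serum-free medium (0.4% DMSO control). Lysed 1 h at 0 °C in modified lysis buffer (pH 8.0, 1% NP-40). 7.5 µg protein run on SDS-PAGE and PVDF blot, probed for phospho-histone H3 Ser10 and total H3, ECL detection. Five independent experiments.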

MDA-MB-231 = assay: Antiproliferative activity against human MDA-MB-231 cells after 72 hrs by cell counting kit analysis; assay type: functional, cell-based; details: MDA-MB-231, 72 h; summary of the method: as §1
HCT-116 [9] = assay: Cell cycle arrest in human HCT116 cells assessed as increase of phosphorylated histone H3 at Ser10 level at 40 uM after 24 hrs using propidium iodide staining by flow cytometry (reference value: 1.4 %); assay type: functional
SW480 = assay: Antiproliferative activity against human SW480 cells after 72 hrs by cell counting kit analysis; assay type: functional, cell-based; details: SW480, 72 h; summary of the method: as §1
Tubulin (Homo sapiens) [10] = molecular target: T1, Tubulin (Homo sapiens) (UniProt P68371+Q9H4B7+P0DPH7+P68366+Q13509+Q71U36+P04350+Q3ZCM7+P07437+P68363+Q9BQE3+Q6PEY2+Q13885+Q9BVA1+Q9BUF5); assay: Inhibition of alpha-tubulin polymerization in human HT1080 cells assessed as disruption of microtubule structures at 100 nM after 4 hrs using Hoechst staining by fluorescence microscopic analysis; assay type: cell-based; details: HT-1080
Tubulin (Homo sapiens) [11] = molecular target: T1, Tubulin (Homo sapiens); assay: Inhibition of alpha-tubulin polymerization in human HT1080 cells assessed as disruption of microtubule structures at 10 uM after 4 hrs using Hoechst staining by fluorescence microscopic analysis; assay type: cell-based; details: HT-1080
HCT-116 [12] = assay: Induction of apoptosis in human HCT116 cells at 20 uM after 48 hrs using FITC-TUNEL staining by flow cytometry (reference value: 7.3 %); assay type: functional; summary of the method: as §2
HCT-116 [13] = assay: Cell cycle arrest in human HCT116 cells assessed as accumulation at S phase at 20 uM after 24 hrs by FACS analysis (reference value: 8.5 %); assay type: functional
Tubulin (Sus scrofa) = Tubulin (Sus scrofa) (UniProt P02554+P02550); assay: Inhibition of purified porcine brain tubulin polymerization at 20 uM after 100 mins by fluorescence assay
Summary of the method: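 Porcine brain tubulin 2.0 mg/mL in General Tubulin Buffer with Tubulin Glycerol Buffer, GTP and DAPI. Added to compound prewarmed at 37 °C (final 2.0% DMSO, which is also the vehicle control). DAPI fluorescence (ex 340, em 460 nm) read kinetically over 100 min. Four independent experiments.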

HCT-116 [14] = assay: Cell cycle arrest in human HCT116 cells assessed as accumulation at G0/G1 phase at 20 uM after 24 hrs by FACS analysis (reference value: 76.5 %); assay type: functional
HCT-116 [15] = assay: Cell cycle arrest in human HCT116 cells assessed as accumulation at sub-G1 phase at 20 uM after 24 hrs by FACS analysis (reference value: 6.2 %); assay type: functional
HCT-116 [16] = assay: Induction of apoptosis in human HCT116 cells at 20 uM after 24 hrs using FITC-TUNEL staining by flow cytometry; assay type: functional; summary of the method: as §2
HCT-116 [17] = assay: Cell cycle arrest in human HCT116 cells assessed as accumulation at G2/M phase at 20 uM after 24 hrs by FACS analysis (reference value: 10.9 %); assay type: functional
[18] = Antiproliferative activity against human CCD-1059SK cells at 200 uM after 72 hrs by cell counting kit analysis; assay type: cell-based; summary of the method: as §1
HCT-116 [19] = assay: Cell cycle arrest in human HCT116 cells assessed as increase of phosphorylated histone H3 at Ser10 level at 20 uM after 24 hrs using propidium iodide staining by flow cytometry (reference value: 1.4 %); assay type: functional
HCT-116 [20] = assay: Cell cycle arrest in human HCT116 cells assessed as accumulation at sub-G1 phase at 150 nM after 24 hrs by FACS analysis (reference value: 6.2 %); assay type: functional
HCT-116 [21] = assay: Induction of apoptosis in human HCT116 cells at 150 nM after 48 hrs using FITC-TUNEL staining by flow cytometry (reference value: 7.3 %); assay type: functional; summary of the method: as §2
HCT-116 [22] = assay: Cell cycle arrest in human HCT116 cells assessed as increase of phosphorylated histone H3 at Ser10 level at 150 nM after 24 hrs by Western blotting; assay type: functional, cell-based; summary of the method: as §3
HCT-116 [23] = assay: Cell cycle arrest in human HCT116 cells assessed as accumulation at G0/G1 phase at 150 nM after 24 hrs by FACS analysis (reference value: 76.5 %); assay type: functional
HCT-116 [24] = assay: Induction of apoptosis in human HCT116 cells at 150 nM after 24 hrs using FITC-TUNEL staining by flow cytometry; assay type: functional; summary of the method: as §2
HCT-116 [25] = assay: Cell cycle arrest in human HCT116 cells assessed as increase of phosphorylated histone H3 at Ser10 level at 150 nM after 24 hrs using propidium iodide staining by flow cytometry (reference value: 1.4 %); assay type: functional
HCT-116 [26] = assay: Cell cycle arrest in human HCT116 cells assessed as accumulation at S phase at 150 nM after 24 hrs by FACS analysis (reference value: 8.5 %); assay type: functional
HCT-116 [27] = assay: Cell cycle arrest in human HCT116 cells assessed as accumulation at G2/M phase at 150 nM after 24 hrs by FACS analysis (reference value: 10.9 %); assay type: functional

Chain of Tubulin (Sus scrofa) (P02550 whole entry, looked up): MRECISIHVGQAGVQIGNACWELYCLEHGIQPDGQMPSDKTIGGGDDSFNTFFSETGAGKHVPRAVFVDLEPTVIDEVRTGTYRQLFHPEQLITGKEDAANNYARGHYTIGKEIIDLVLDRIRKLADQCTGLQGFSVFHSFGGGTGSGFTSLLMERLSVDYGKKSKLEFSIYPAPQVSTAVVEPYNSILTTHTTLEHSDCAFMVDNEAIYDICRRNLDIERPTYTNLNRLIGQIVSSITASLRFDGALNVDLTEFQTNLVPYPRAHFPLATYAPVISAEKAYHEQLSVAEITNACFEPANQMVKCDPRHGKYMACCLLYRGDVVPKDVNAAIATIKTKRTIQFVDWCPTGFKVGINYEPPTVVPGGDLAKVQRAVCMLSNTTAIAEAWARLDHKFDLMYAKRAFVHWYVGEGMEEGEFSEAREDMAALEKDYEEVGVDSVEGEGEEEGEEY
Chain of Tubulin (Sus scrofa) (P02554 whole entry, looked up): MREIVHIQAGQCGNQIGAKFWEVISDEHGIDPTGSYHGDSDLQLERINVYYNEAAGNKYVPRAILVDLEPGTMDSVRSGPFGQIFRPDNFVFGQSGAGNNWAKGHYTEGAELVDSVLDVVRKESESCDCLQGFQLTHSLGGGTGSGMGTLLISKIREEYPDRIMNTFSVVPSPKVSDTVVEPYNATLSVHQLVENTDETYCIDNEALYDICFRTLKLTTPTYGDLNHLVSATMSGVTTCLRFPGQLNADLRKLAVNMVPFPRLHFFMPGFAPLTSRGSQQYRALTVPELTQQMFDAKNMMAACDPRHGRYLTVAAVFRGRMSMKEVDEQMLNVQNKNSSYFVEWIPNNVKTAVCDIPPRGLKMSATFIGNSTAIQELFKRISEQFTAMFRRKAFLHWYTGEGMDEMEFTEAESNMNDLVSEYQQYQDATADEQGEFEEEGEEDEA

Row | SMILES | IC50 (MCF7) [µM] | IC50 (SK-BR-3) [µM] | IC50 (HCT-116 [4]) [µM] | IC50 (SW-620) [µM] | IC50 (MDA-MB-231) [µM] | IC50 (SW480) [µM] | also measured
1 | CC(=O)Oc1ccccc1C(=O)Oc1ccc(CO[N+](=O)[O-])cc1 | > 100 | 30.5 | 68 | 15.1 | 14.4 | 19.1 | Activity (HCT-116 [1]): 53.7%; Activity (HCT-116 [2]): 4%; Activity (HCT-116 [3]): 18.8%; Activity (HCT-116 [5]): 3.6%; Activity (HCT-116 [6]): 12%; Activity (HCT-116 [7]): 15.3%; Activity (HCT-116 [8]): inactive; Activity (HCT-116 [9]): 1.7%
2 | CC(=O)O[C@H]1C(=O)[C@@]2(C)[C@H]([C@H](OC(=O)c3ccccc3)[C@]3(O)C[C@H](OC(=O)[C@H](O)[C@@H](NC(=O)c4ccccc4)c4ccccc4)C(C)=C1C3(C)C)[C@]1(OC(C)=O)CO[C@@H]1C[C@@H]2O |  |  |  |  |  |  | inhibition (Tubulin (Homo sapiens) [10]): inactive
3 | O=C(Nc1ccccc1)c1cccc(CO[N+](=O)[O-])c1 | > 100 | 8.2 | 19.3 | 8.4 | 8.4 | 13.3 | 
4 | O=C(Oc1ccccc1)c1ccc(CO[N+](=O)[O-])cc1 | > 100 | 50.1 | 17.9 | 16.9 | 47.7 | 80.7 | 
5 | O=C(Nc1ccccc1OC(=O)c1ccc(CCl)cc1)c1ccc(CCl)cc1 | 58.1 | 0.6 | 0.6 | 0.8 | 0.8 | 6.9 | 
6 | O=C(Nc1ccccc1OC(=O)c1ccc(CO[N+](=O)[O-])cc1)c1ccc(CO[N+](=O)[O-])cc1 | > 100 | 0.7 | 0.7 | 0.8 | 1.4 | 3.8 | inhibition (Tubulin (Homo sapiens) [11]): Active; Activity (HCT-116 [12]): 36.4%; Activity (HCT-116 [13]): 7.3%; inhibition (Tubulin (Sus scrofa)): Active; Activity (HCT-116 [14]): 52.4%; Activity (HCT-116 [15]): 11%; Activity (HCT-116 [16]): 4%; Activity (HCT-116 [17]): 29.3%; Activity [18]: Non-toxic; Activity (HCT-116 [8]): Active; Activity (HCT-116 [19]): 26.4%
7 | O=C(Nc1ccccc1)c1ccccc1 [N-PHENYLBENZAMIDE] | > 100 | > 100 | > 100 | > 100 | > 100 | > 100 | 
8 | CC[C@]1(O)C[C@H]2CN(CCc3c([nH]c4ccccc34)[C@@](C(=O)OC)(c3cc4c(cc3OC)N(C=O)[C@H]3[C@@](O)(C(=O)OC)[C@H](OC(C)=O)[C@]5(CC)C=CCN6CC[C@]43[C@@H]65)C2)C1 [VINCRISTINE] |  |  |  |  |  |  | Activity (HCT-116 [20]): 23%; Activity (HCT-116 [21]): 31.6%; Activity (HCT-116 [22]): Active; Activity (HCT-116 [23]): 35.9%; inhibition (Tubulin (Homo sapiens) [10]): Active; Activity (HCT-116 [24]): 4%; Activity (HCT-116 [25]): 25.3%; Activity (HCT-116 [26]): 12.5%; Activity (HCT-116 [27]): 28.6%
9 | CCc1ccc(C(=O)Nc2ccccc2)cc1 | > 100 | > 100 | > 100 | > 100 | > 100 | > 100 | 
10 | O=C(Nc1ccccc1)c1ccc(CCl)cc1 | 54.3 | 0.7 | 1.2 | 0.8 | 0.8 | 0.9 | 
11 | O=C(Nc1cccc(OC(=O)c2ccc(CO[N+](=O)[O-])cc2)c1)c1ccc(CO[N+](=O)[O-])cc1 | > 100 | 6.3 | 6.2 | 7.6 | 6.7 | 8.4 | 
12 | O=C(Nc1ccccc1OC(=O)c1cccc(CO[N+](=O)[O-])c1)c1cccc(CO[N+](=O)[O-])c1 | > 100 | 18.5 | 47.6 | 25.8 | 30 | 22.2 | 
13 | O=C(Nc1ccccc1NC(=O)c1ccc(CO[N+](=O)[O-])cc1)c1ccc(CO[N+](=O)[O-])cc1 | > 100 | > 100 | > 100 | > 100 | > 100 | > 100 | 
14 | O=C(Nc1ccccc1)c1ccc(CO)cc1 | > 100 | 9.8 | 24.8 | > 100 | > 100 | > 100 | 
